Measurements: ChEMBL document CHEMBL1135813, “Orally-effective, long-acting sorbitol dehydrogenase inhibitors: synthesis, structure-activity relationships, and in vivo evaluations of novel heterocycle-substituted piperazino-pyrimidines” (J Med Chem, 2002)

Legend:
[1] = biological target: T1, Sorbitol dehydrogenase (Homo sapiens, UniProt Q00796)
T1 sequence (Q00796 whole entry): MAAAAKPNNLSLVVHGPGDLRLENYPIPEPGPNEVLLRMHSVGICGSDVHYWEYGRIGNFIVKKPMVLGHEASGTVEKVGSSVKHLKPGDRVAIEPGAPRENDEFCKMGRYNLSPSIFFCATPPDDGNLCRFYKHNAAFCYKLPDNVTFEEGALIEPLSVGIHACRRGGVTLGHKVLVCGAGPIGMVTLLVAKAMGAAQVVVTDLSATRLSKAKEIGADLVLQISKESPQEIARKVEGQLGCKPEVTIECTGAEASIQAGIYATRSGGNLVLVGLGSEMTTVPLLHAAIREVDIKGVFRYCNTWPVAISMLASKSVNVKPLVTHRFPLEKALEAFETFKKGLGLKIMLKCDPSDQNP

[2] = species: Rattus norvegicus; assay: Concentration required for 50% prevention of sciatic nerve fructose accumulation using acute model in streptozocin (STZ)-induced diabetic rats; type: functional
Summary of the method: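 STZ diabetes was induced in male CD Sprague-Dawley rats (175-225 g) with 85 mg/kg iv (citrate, pH 4.5). Oral gavage doses were given 4, 7 and 24 h after STZ, and rats were killed at 28 h. Left sciatic nerve was extracted in 6% perchloric acid and neutralized. Fructose was assayed with FDH/resazurin for 60 min at room temperature (fluorescence). ED50 is expressed as total mg/kg/day.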

[3] = system: Rattus norvegicus; assay: Concentration required for 50% ability to normalize elevated sciatic nerve fructose in reversal protocol using chronic model in streptozocin (STZ)-induced diabetic rats (in vivo); type: functional; conditions: in the assay text read “90% ability” for “50% ability”
Summary of the method: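 Diabetes was induced in male CD Sprague-Dawley rats (175-225 g) with STZ (85 mg/kg in 0.01 M citrate, pH 4.5) by tail vein. Oral gavage was given once daily from day 8 for 5 days. Rats were killed 4 h after the last dose (day 12). Left sciatic nerve fructose was measured in perchloric acid extract by FDH/resazurin fluorescence (ex 560, em 580 nm) against standards.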

IC50 [1]	Compound	ED50 [2]	ED90 [3]
64 nM	OCc1nccc(N2CCN(c3nsc4ccccc34)CC2)n1	–	–
12 nM	C[C@@H](O)c1nccc(N2CCN(c3nsc4ccccc34)CC2)n1	–	–
170 nM	C[C@@H](O)c1nccc(N2CCN(c3nc4ncccc4o3)CC2)n1	–	–
190 nM	C[C@@H](O)c1nccc(N2CCN(c3nc(C(F)(F)F)cc(C(F)(F)F)n3)CC2)n1	–	–
190 nM	OCc1nccc(N2CCN(c3nc4ccccc4o3)CC2)n1	–	–
140 nM	Cc1cc(CO)nc(N2CCN(c3ccnc([C@@H](C)O)n3)C[C@H]2C)n1	–	–
23 nM	C[C@@H](O)c1nccc(N2CCN(c3nc4ccncc4o3)[C@@H](C)C2)n1	–	–
99 nM	C[C@@H](O)c1nccc(N2CCN(c3cnc4ccccc4n3)[C@@H](C)C2)n1	–	–
40 nM	C[C@@H](O)c1nccc(N2CCN(c3ccnc(CCO)n3)CC2)n1	1 mg/kg/day	–
59 nM	C[C@@H](O)c1nccc(N2CCN(c3ccnc(CCO)n3)C[C@@H]2C)n1	–	–
35 nM	C[C@@H](O)c1nccc(N2CCN(c3nc4ccccc4o3)CC2)n1	12 mg/kg/day	–
72 nM	CC(C)c1cc(C(C)C)nc(N2CCN(c3ccnc([C@@H](C)O)n3)CC2)n1	–	–
80 nM	Cc1cc(CO)nc(N2CCN(c3ccnc([C@@H](C)O)n3)C[C@@H]2C)n1	–	2 mg/kg/day
10 nM	C[C@@H]1CN(c2ccnc(CCO)n2)C[C@H](C)N1c1ccnc([C@@H](C)O)n1	–	2 mg/kg/day
93 nM	Cc1cc(C)nc(N2CCN(c3ccnc(CO)n3)CC2)n1	–	–
32 nM	C[C@@H](O)c1nccc(N2CCN(c3nc4cccnc4o3)CC2)n1	0.5 mg/kg/day	–
67 nM	C[C@@H](O)c1nccc(N2CCN(c3nccc(-c4ccccc4)n3)CC2)n1	–	–
23 nM	Cc1cc(C)nc(N2CCN(c3ccnc([C@@H](C)O)n3)CC2)n1	1.3 mg/kg/day	–
8 nM	Cc1nc2ccccc2nc1N1CCN(c2ccnc([C@@H](C)O)n2)CC1	–	–
100 nM	Cc1cc(CO)nc(N2C[C@@H](C)N(c3ccnc([C@@H](C)O)n3)[C@@H](C)C2)n1	–	1 mg/kg/day
170 nM	Cc1cc(CO)nc(N2CCN(c3ccnc([C@@H](C)O)n3)[C@H](C)C2)n1	–	–
200 nM	Cc1cc(CO)nc(N2CCN(c3ccnc([C@@H](C)O)n3)[C@@H](C)C2)n1	–	–

IC50 [1]	Compound	ED50 [2]	ED90 [3]
87 nM	OCc1nccc(N2CCN(c3ccc4ccccc4n3)CC2)n1	–	–
20 nM	Cc1cc(CO)nc(N2CCN(c3ccnc([C@@H](C)O)n3)CC2)n1	0.5 mg/kg/day	–
120 nM	C[C@@H](O)c1nccc(N2CCN(c3cnc4cc(Cl)c(Cl)cc4n3)CC2)n1	–	–
220 nM	Cc1cc(-c2ccccc2)nc(N2CCN(c3ccnc([C@@H](C)O)n3)CC2)n1	–	–
37 nM	C[C@@H](O)c1nccc(N2CCN(c3noc4ccccc34)CC2)n1	–	–
180 nM	C[C@@H]1CN(c2cnc3ccccc3n2)C[C@H](C)N1c1ccnc([C@@H](C)O)n1	–	1 mg/kg/day
270 nM	C[C@@H]1CN(c2nc3ccncc3o2)C[C@H](C)N1c1ccnc([C@@H](C)O)n1	–	–
34 nM	C[C@@H](O)c1nccc(N2CCN(c3nccc4ccccc34)CC2)n1	–	–
130 nM	Cc1cc(CO)nc(N2[C@H](C)CN(c3ccnc([C@@H](C)O)n3)C[C@@H]2C)n1	–	–
110 nM	Cc1ccnc(N2CCN(c3ccnc([C@@H](C)O)n3)CC2)n1	–	–
12 nM	C[C@@H]1CN(c2ccnc(CCO)n2)CCN1c1ccnc([C@@H](C)O)n1	–	–
80 nM	CCc1cc(CC)nc(N2CCN(c3ccnc([C@@H](C)O)n3)CC2)n1	–	–
24 nM	C[C@@H](O)c1nccc(N2CCN(c3nc4ccncc4o3)CC2)n1	0.5 mg/kg/day	10 mg/kg/day
260 nM	OCc1nccc(N2CCN(c3ccnc(CO)n3)CC2)n1	–	–
80 nM	C[C@@H](O)c1nccc(N2CCN(c3nc4cnccc4o3)CC2)n1	–	–
120 nM	OCc1nccc(N2CCN(c3noc4ccccc34)CC2)n1	–	–
150 nM	OCc1nccc(N2CCN(c3nccc4ccccc34)CC2)n1	–	–
31 nM	Cc1cc(N2CCN(c3ccnc([C@@H](C)O)n3)CC2)nc(C)n1	5 mg/kg/day	–
36 nM	C[C@@H](O)c1nccc(N2CCN(c3cnc4ccccc4n3)CC2)n1	1 mg/kg/day	> 20 mg/kg/day
140 nM	Cc1cc(N2CCN(c3ccnc(CO)n3)CC2)nc(C)n1	–	–
44 nM	C[C@@H](O)c1nccc(N2CCN(c3ccc4ccccc4n3)CC2)n1	–	–
240 nM	CN(C)S(=O)(=O)N1CCN(c2ccnc(CO)n2)CC1	–	–
